Shown are actives, neighbours in structure and some others; about 2.1% of the full set was active somewhere.
HCV NS3 hel inh = inhibitors of Hepatitis C virus NS3 helicase. NS3 helicase DNA unwinding, Cy5 molecular beacon fluorescence. inhibition, % at 10.9 µM. 290,000 compounds, 0.56% hits. AID 1800;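 active means inhibition above the mean of all tested compounds plus 3 SD, set per campaign, cut at about 35% in these data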;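 further: 0% = DMSO wells and 100% = thioflavine S control wells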
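Test system: hepatitis C virus NS3 helicase domain fragment enzyme. Also added: annealed dual-labelled DNA beacon duplex, ATP-started. Timing: 60 min unwinding reaction at 25 °C after ATP addition. Technique: Cy5 fluorescence. Measure: % inhibition of unwinding.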
ZTA DNA inh = ZTA (EBV) inhibition in EBNA-1 counter-screen. AID 2234. 320,000 compounds, 0.15% hits. ZTA-DNA binding, fluorescence polarization. P03206. inhibition, % at 11 µM; in the data active means inhibition above about 33%
Target sequence (P03206 whole entry, looked up): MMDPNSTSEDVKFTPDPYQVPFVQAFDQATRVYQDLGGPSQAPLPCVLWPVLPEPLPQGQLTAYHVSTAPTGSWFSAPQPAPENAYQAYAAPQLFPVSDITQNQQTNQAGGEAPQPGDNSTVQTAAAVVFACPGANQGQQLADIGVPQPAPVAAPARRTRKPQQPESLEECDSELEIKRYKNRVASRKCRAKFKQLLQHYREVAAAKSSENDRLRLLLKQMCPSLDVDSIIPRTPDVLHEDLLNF
PABP polyA inh = blocks human PABP binding to poly(A) RNA | fluorescence polarization | 290,000 compounds, 1% hits | inhibition, % at 35 µM | P11940 | AID 2014;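 further: calls also rest on retests at 20 µM and on dose response follow-up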
eIF4H inh = inhibitors of RNA binding by human eIF4H | Q15056 | eIF4H fluorescence polarization binding assay | AID 2012 | 290,000 compounds, 0.94% hits | inhibition, % at 35 µM;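 further: calls also rest on retests at 20 µM and on dose response follow-up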
PABP1 MLLE inh = inhibitors of microRNA-mediated deadenylation, human PABP1 MLLE binding. 360,000 compounds, 0.36% hits. GST-MLLE / FITC-PAM2 fluorescence polarization. inhibition, % at 20 µM. AID 588489. P11940; in the data active means inhibition above about 35%, passing the limit was not always enough;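 further: plate controls were DMSO wells with GST-MLLE for no effect and wells lacking GST-MLLE protein for full effect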
EBNA-1 inh = blocks EBNA-1 binding to DNA; EBNA-1 DNA binding, fluorescence polarization; inhibition, % at 14.8 µM; 300,000 compounds, 0.34% hits; AID 1950; in the data active means inhibition above about 28%
Active calls of the source: *; ? = inconclusive; / = no result shown; + = active, no number. Unless noted, how the calls were made is not given here.

SMILES | HCV NS3 hel inh | ZTA DNA inh | PABP polyA inh | eIF4H inh | PABP1 MLLE inh | EBNA-1 inh
Cc1cc(C)c2c(N)c(C(=O)NC3CCCC3)sc2n1 | -10 | -12 | 77* | + | 16 | -11
NS(=O)(=O)c1ccc(NC(=S)NC(=O)c2cccs2)cc1 | -2 | 4 | 0 | -6 | 31 | -2
NCCCC[C@H]1NC(=O)[C@H](CCC(=O)O)NC(=O)c2cc([N+](=O)[O-])cc(I)c2OCC[C@@H](C(N)=O)NC1=O | 12 | 12 | 2 | 23 | / | 4
N#C/C(=C\c1cn(CC(=O)N2CCCC2)c2ccccc12)C(=O)NCc1ccc2c(c1)OCO2 | -2 | 10 | -15 | -10 | 11 | -6
COC(=O)c1ccc(N)cc1O | 2 | -5 | -11 | 2 | 4 | -9
Cc1cc(C)n2nc(C(=O)OCC(=O)c3cc(C)n(C)c3C)nc2n1 | 2 | 9 | 44 | 62* | 8 | 5
Cc1cc[n+](CC2OCc3ccccc3CO2)cc1 | 1 | 2 | 1 | 1 | -12 | -8
CC1Cc2ccccc2N1C(=O)CSc1nnc(N)s1 (stereo not given) | 8 | -1 | -4 | -5 | -5 | -5
Oc1ccc(NCc2ccccc2OCc2ccccc2)cc1 | 10 | 10 | + | 88* | -8 | 3
CCOc1cc(/C=C2\SC(=S)N(C(C(=O)O)c3ccccc3)C2=O)ccc1O (stereo not given) | 32 | -2 | -3 | 17 | -84 | -8
O=C(C1CCCO1)N1CCN(C(=S)Nc2ccc(Br)cc2)CC1 (stereo not given) | 9 | 13 | -2 | -8 | -15 | 19
Cc1ccc(NC(=O)c2ccc(OCc3c(C)noc3C)cc2)c(C)c1 | / | 2 | / | / | 4 | /
COc1ccc(C2C3=C(CC(C)(C)CC3=O)Nc3c2c(=O)n(C)c(=O)n3C)cc1OC (stereo not given) | 15 | -3 | 69 | + | 3 | 6
O=C(NCc1ccccn1)/C(=C/c1ccco1)NC(=O)c1ccccc1 | 3 | -7 | 0.3* | 82* | -3 | 3
CS(=O)(=O)N1N=C(c2ccco2)CC1c1ccc(Cl)cc1Cl (stereo not given) | 16 | 5 | 2 | -3 | -13 | 0
Cc1cc2ccccc2n1CCNC(=O)c1cccs1 | -1 | 1 | 64* | 42* | 14 | 8
CC(=O)Nc1cc(NC(C)=O)cc(C(=O)N2CCCC3CCCCC32)c1 (stereo not given) | 6 | 10 | 53* | 79* | -28 | -4
COc1ccc(/C=N/NC(=O)Cn2c(Cc3ccc(OC)c(OC)c3)nc3ccccc32)cc1 | 12 | -23 | 76* | + | 4 | 10
CC1CCCCN1CC(=O)Nc1sc2c(c1C#N)CCC2 (stereo not given) | 3 | -9 | 54* | 69* | -10 | -4
CCOc1ccc(NC(=S)NC(=O)c2c(Cl)c(C)nn2C)c([N+](=O)[O-])c1 | 6 | 13 | 11 | 2 | 40* | -1
Cc1ccc2c3c(cccc13)-c1ccccc1C2=O | 1 | 13 | 9.9* | 90* | 48* | -10
COc1ccccc1N1CCN(/N=C/c2c(C)nn(-c3ccccc3)c2C)CC1 | 22 | -6 | -9 | -6 | 41* | 4
O=C(CCCN1C(=O)CCC1=O)Nc1ccccc1F | 3 | -5 | -4 | 8 | 34* | -3
Cc1ccc(-n2c(SCC(=O)N/N=C/c3c(C)nn(-c4ccccc4)c3C)nc3ccccc3c2=O)cc1 | 0 | -1 | -11 | -4 | 38* | 23
OC(CCCC(O)c1ccccc1)c1ccccc1 (stereo not given) | / | / | / | / | -2 | /
COC(=O)C1=C(O)/C(=C\c2ccc(CNC(=O)C(=O)Nc3ccc(C)cc3)o2)N=C1C | 32 | -21 | ? | ? | -10 | -14
COC/C=C/C1=CC2=CC(=O)C(C)(OC(=O)c3cnc4ccccc4n3)C(=O)C2=CN1C(CO)CO (stereo not given) | / | -18 | 28 | 39 | 30 | -15
COc1cccc2cc(-c3nc4ccccc4[nH]3)c(=O)oc12 | -12 | 20 | 8 | 3 | -15 | 5
Cc1ccc(-c2c3c([nH]c(=S)c2C#N)CCCC3)o1 | 31 | 11 | 65* | 56* | -42 | 4

Screens: PubChem BioAssay, several laboratories
